Assay outcomes as filed in PubChem BioAssay.
Most compounds without a hit are left out; they make up all but 1.9% or so of the library.
CR mimetic SO – yeast age-related superoxide inhibition as caloric restriction mimetic; actives 0.18% (n = 330,000); superoxide response (% of plate mean), % at 10 µM; S. cerevisiae aged cells, superoxide DHE fluorescence; hits give low values; AID 2690;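 active = superoxide response under a set limit, about three screen SD below normal, cut at about 65% in these data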;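 note: yeast aged for seven days with compound at 30 °C before DHE staining; 100% = average MFI of all compound-treated wells on the plate with controls excluded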
Rev-erbA mod – Rev-erb alpha (human) modulation; P20393; Rev-erbα–FITC-DNA binding, fluorescence polarization, 90 min; activity, % at 10 µM; actives 0.79% (n = 370,000);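 active = activity above about 14%, limit read from the data; passing the limit was not always enough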;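 note: 0% = DMSO wells with 35 nM protein and 100% = DMSO wells with 750 nM protein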
Rce1 inh – blocks yeast Ras-converting enzyme; actives 0.27% (n = 290,000); Q03530; yeast membranes, quenched prenylated peptide cleavage fluorescence; calls only; AID 2563;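 active = fall in fluorescence gain of 50% or more versus controls, with final raw signal at or below 3038400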;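 note: plate controls were neutral control wells for no effect and wells lacking membranes for full effect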
Target sequence (Q03530 whole entry, looked up): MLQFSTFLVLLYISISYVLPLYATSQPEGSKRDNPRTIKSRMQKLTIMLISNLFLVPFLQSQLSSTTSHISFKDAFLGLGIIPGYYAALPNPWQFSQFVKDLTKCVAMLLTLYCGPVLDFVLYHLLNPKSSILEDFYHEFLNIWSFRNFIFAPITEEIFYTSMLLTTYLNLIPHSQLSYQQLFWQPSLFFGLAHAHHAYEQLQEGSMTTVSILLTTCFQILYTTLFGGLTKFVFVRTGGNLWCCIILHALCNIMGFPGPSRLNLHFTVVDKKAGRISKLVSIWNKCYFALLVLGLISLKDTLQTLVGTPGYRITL
MIN6 prolif – induces beta-cell replication in MIN6 cells; MIN6 cells proliferation, ATPlite luminescence, 48 h; cells starved in 0.2% serum; 100% = growth in 10% serum; proliferation, % at 10 µM; actives 0.29% (n = 330,000);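 active = compounds whose signal lies at least 3.5 SD above the mean of all wells on their plate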;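 note: 0% = DMSO-treated cells in low-serum medium and 100% = 10% serum control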
PG9 Ab binder – binds the HIV-1 gp120 antibody PG9. TR-FRET gp120-PG9 antibody binding. inhibition, % at 6.7 µM. actives 0.43% (n = 360,000); in the data active = inhibition above about 8.5%
UCH37 inh – inhibitors of human deubiquitinating enzyme UCH37. AID 588478. purified proteasome/UCH37, Ub-AMC cleavage fluorescence. inhibition, % (concentration not given with the values). Q9Y5K5. actives 0.33% (n = 330,000);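 active = mean inhibition over replicate wells above about 20%, limit read from the data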;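 note: 0% = compound-free wells with enzyme and 100% = wells lacking proteasome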
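system = Proteasome-associated human UCH37 deubiquitinase | amount = 0.15 nM proteasome as dispensed | medium = pH 7.4 Tris-HCl (50 mM) with ovalbumin, ATP-MgCl2, DTT | incubation = 30 min preincubation with enzyme, 25 min cleavage at room temperature | detection = AMC fluorescence 355/460 nm | read-out basis = percent inhibition | controls = no-proteasome and no-compound wells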
PG9 bind confirm – PG9 antibody binding, confirmed | shares compounds with PG9 Ab binder | AID 651571 | inhibition, % at 6.7 µM | actives 90% (n = 1,500) | TR-FRET PG9 antibody binding, biochemical; in the data active = inhibition above about 9%
PGV04 Ab binding – binds control antibody PGV04 in PG9 binder counter-screen | shares compounds with PG9 Ab binder | TR-FRET PGV04 antibody-gp120 binding, biochemical | inhibition, % at 6.7 µM | actives 95% (n = 1,500) | AID 651604; in the data active = inhibition above about 9.5%
Starred values were filed as active, the others as inactive.

`Cc1c(-c2ccc(C=NNC(=O)C(=O)Nc3ccccc3F)o2)cccc1[N+](=O)[O-]` gave UCH37 inh 4.
`COC(=O)c1sc(NC(=O)CSc2nc3cccnc3n2C)nc1C` gave CR mimetic SO 96, Rev-erbA mod 3, Rce1 inh inactive, MIN6 prolif -4, PG9 Ab binder 22*, UCH37 inh 3, PG9 bind confirm 33* and PGV04 Ab binding 45*.
For Cc1ccc2c(Cl)c(C(=O)Nc3ccc4c(c3)OCO4)sc2c1 the results were CR mimetic SO 94, Rev-erbA mod 11, Rce1 inh inactive, MIN6 prolif 0, PG9 Ab binder 14*, UCH37 inh -66, PG9 bind confirm 26* and PGV04 Ab binding 53*.
`CCOc1ccc(CC(=O)Nc2c(C(=O)Nc3ccccc3)oc3ccccc23)cc1OCC` gave CR mimetic SO 85, Rev-erbA mod 13, MIN6 prolif 0, PG9 Ab binder 23*, UCH37 inh -124, PG9 bind confirm 22* and PGV04 Ab binding 33*.
`N#CCC(=O)NN=Cc1ccc(OC2CSC2)cc1` gave UCH37 inh 2.
For Cc1cccc(C)c1NC(=O)c1cn(-c2ccccc2)nc1-c1ccccc1 the results were CR mimetic SO 99, Rev-erbA mod -2, Rce1 inh inactive, MIN6 prolif -3, PG9 Ab binder -4 and UCH37 inh -2.
CCOc1cc(C=Nn2c(C)nc3ccccc3c2=O)ccc1O was read as UCH37 inh 8.
Screening Clc1cccc(C=NNc2nnc(Cl)c3ccccc23)c1 returned UCH37 inh 5.
Screening N=c1oc2ccccc2cc1-c1nc(-c2ccc(Cl)cc2)cs1 returned CR mimetic SO 84, Rev-erbA mod 1, Rce1 inh inactive, MIN6 prolif -3, PG9 Ab binder 10*, UCH37 inh -59, PG9 bind confirm 8.8* and PGV04 Ab binding 13*.
CC1=CC(C)C(C=NN=C(N)N)C(C)C1 (centres undefined) was read as UCH37 inh 3.
`Cc1onc(-c2c(F)cccc2Cl)c1C(=O)Nc1nnc(-c2ccccc2)s1` gave CR mimetic SO 89, Rev-erbA mod -1, Rce1 inh inactive, MIN6 prolif -1, PG9 Ab binder 9.6*, UCH37 inh -4, PG9 bind confirm 15* and PGV04 Ab binding 23*.
Screening COCCNc1c2c(nc3c(-c4ccccc4)c(C)nn13)CCCC2 returned CR mimetic SO 102, Rev-erbA mod -7, Rce1 inh inactive, MIN6 prolif -5, PG9 Ab binder 1 and UCH37 inh -13.
Screening COC(=O)c1ccc2ccn(CC(=O)NC3CCCCC3)c2c1 returned CR mimetic SO 112, Rev-erbA mod 8, Rce1 inh inactive, MIN6 prolif -2, PG9 Ab binder 16*, UCH37 inh -54, PG9 bind confirm 20* and PGV04 Ab binding 32*.
`C[C@H](CO)N1C[C@H](C)[C@@H](CN(C)Cc2ccccc2)Oc2c(NS(=O)(=O)c3ccc(F)cc3)cccc2C1=O` gave CR mimetic SO 86, Rev-erbA mod -5, MIN6 prolif -2, PG9 Ab binder 11*, UCH37 inh 3, PG9 bind confirm 31* and PGV04 Ab binding 47*.
`Cc1ccc(CNC(=O)COC(=O)c2ccc(S(=O)(=O)N3CCCCCC3)cc2)cc1` gave Rev-erbA mod 1, MIN6 prolif -1, PG9 Ab binder 2 and UCH37 inh 0.
